Test results from ChEMBL document CHEMBL5154797 (Eur J Med Chem, 2022).
Calls of active or inactive are those of the source. No cut-off for these calls is given here.

Legend:
[1] = Cytotoxicity against golden hamster BSR cells assessed as reduction in cell viability incubated for 24 hrs by microplate luminometer method; format: toxicity, cell-based, Mesocricetus auratus; settings: for CC50: bsr, 24 h; for CC50 at 24 h: BSR cells
Method in brief: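 BSR cells given serial dilutions from 200 μM, with medium in place of virus. After 24 h at 37 °C, viability was read by luminometer and CC50 calculated.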

SARS-CoV-2 = experiment: Antiviral activity against S-protein based pseudotyped SARS-CoV-2 infected in Huh7 cells measured after 24 hrs by bright-Glo luciferase assay; format: functional, organism-based; settings: Severe acute respiratory syndrome coronavirus 2, Huh-7, 24 h
Method in brief: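 Serial dilutions from 200 μM were held with pseudotyped SARS-CoV-2 (1.3 × 10^4 TCID50) at 37 °C for 1 h, then mixed with Huh7 cells (2000 cells/well) and incubated 24 h. EC50 was calculated from bioluminescence intensity.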

[2] = Selectivity index, ratio of CC50 for cytotoxicity against golden hamster BSR cells to EC50 for antirabies activity against Rabies virus infected in golden hamster BSR cells; format: toxicity, cell-based; settings: read-out: Selectivity Index
Lyssavirus rabies [3] = experiment: Antirabies activity against rabies CVS infected in golden hamster BSR cells preincubated for 1 hr followed by mixing of cells measured after 24 hrs by inverted fluorescence microscope analysis; format: functional, organism-based
Huh-7 = experiment: Cytotoxicity against human HuH-7 cells assessed as reduction in cell viability incubated for 24 hrs by microplate reader assay; format: functional
[4] = Selectivity index, ratio of CC50 for cytotoxicity against human Huh7 cells to EC50 for antiviral activity against S-protein based pseudotyped SARS-CoV-2 infected in Huh7 cells; format: functional
Spike glycoprotein = Spike glycoprotein (Severe acute respiratory syndrome coronavirus 2, UniProt P0DTC2); experiment: Binding affinity to SARS-CoV-2 spike protein assessed as Kd by SPR analysis
[5] = Acute toxicity in Kunming mouse assessed as lethal dose administered orally measured after 7 days; settings: in vivo, 800 mg/kg, route po, time 7 day
Method in brief: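 Female Kunming mice (20.0 ± 1.0 g), 6 per group, randomly assigned. Single oral dose of 0, 200, 400, 600 or 800 mg•kg−1, with ddH2O as control. Body weight, behaviour and survival monitored for 7 days.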

Lyssavirus rabies [6] = experiment: Antirabies activity against rabies CVS infected in golden hamster BSR cells assessed as inhibition of viral growth at 25 uM treated 1 hr post infection measured after 23 hrs by measuring luciferase signal; format: functional, organism-based; settings: time 24.0 hrs
[7] = molecular target: Spike glycoprotein (Severe acute respiratory syndrome coronavirus 2) (UniProt P0DTC2); experiment: Binding affinity to SARS-CoV-2 spike protein at 0.16 to 5 uM by SPR analysis; settings: dose 0.16-5 µM, DDE = dose-dependent effect
Method in brief: (§1)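 Biacore SPR with PBS-P as sample and running buffer. Target protein was amine-coupled to a CM5 chip in sodium acetate pH 4.0. Compound dilution series flowed at 30 μL/min, with 60 s contact and 120 s dissociation. Reference flow cell and blank cycle responses were subtracted.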

[8] = Binding affinity to rabies recombinant GST-His-tagged G-glycoprotein protein (20 to 459 AA residues) expressed in Escherichia coli BL21 (DE3) cells assessed as Kd treated for 60 secs followed dissociation time of 120 secs by SPR analysis; parameters: species or system Lyssavirus rabies; method in brief: as §1

| SMILES | CC50 [1] | EC50 (SARS-CoV-2) | selectivity ratio [2] | EC50 (Lyssavirus rabies [3]) | CC50 (Huh-7) | Selectivity Index [4] | Kd (Spike glycoprotein) | LD50 at 168 h [5] | Activity (Lyssavirus rabies [6]) | Activity [7] | Kd [8] | CC50 at 24 h [1] |
| --- | --- | --- | --- | --- | --- | --- | --- | --- | --- | --- | --- | --- |
| CCC/N=c1\cc2n(-c3ccccc3)c3ccccc3nc-2cc1Nc1ccccc1 | 14.4 µM | < 10 µM | 19 | 0.76 µM | 35.6 µM | >3.5 | – | – | – | – | – | – |
| COc1ccc(-n2c3c/c(=N\C4CCC(OC)CC4)c(Nc4ccc(F)cc4)cc-3nc3ccccc32)cn1 (stereo not given) | 84.4 µM | < 10 µM | 33.1 | 2.55 µM | 51.3 µM | >5.1 | – | – | – | – | – | – |
| COc1ccc(Nc2cc3nc4ccccc4n(-c4ccc(Cl)cc4)c-3c/c2=N\C(C)C)cn1 | 35.4 µM | 153 µM | 15.5 | 2.29 µM | > 267 µM | >1.7 | – | – | – | – | – | – |
| COc1ccc(-n2c3c/c(=N\C(C)C)c(Nc4cccc(F)c4)cc-3nc3ccccc32)cn1 | – | 14.6 µM | 223 | 1.45 µM | 88.9 µM | 6.1 | 2.52 µM | 800 mg/kg | Active | Dde | 0.73 µM | – |
| CC(C)/N=c1\cc2n(-c3ccccc3)c3ccccc3nc-2cc1NCc1ccc(F)cc1 | 17.3 µM | < 10 µM | 9.1 | 1.9 µM | 29.6 µM | >2.9 | – | – | – | – | – | – |
| CC(C)/N=c1\cc2n(-c3ccccc3)c3ccccc3nc-2cc1NCc1ccccc1 | 107 µM | < 10 µM | 76.4 | 1.4 µM | < 10 µM | – | – | – | – | – | – | – |
| COc1ccc(-n2c3c/c(=N\C(C)C)c(Nc4ccccc4)cc-3nc3ccccc32)cn1 | – | < 10 µM | 26.3 | 12.3 µM | < 10 µM | – | – | – | – | – | – | 323 µM |
| CC(C)/N=c1\cc2n(-c3ccccc3)c3ccccc3nc-2cc1Nc1ccccc1 | – | 17.2 µM | 30.1 | 10.7 µM | 177 µM | 10.2 | – | – | – | – | – | 323 µM |
| CC(C)/N=c1\cc2n(-c3ccc(Cl)cc3)c3ccccc3nc-2cc1Nc1ccc(OC(F)(F)F)cc1 | – | 9.98 µM | 182 | 1.77 µM | 38.4 µM | 3.8 | – | – | – | – | – | – |
| CC(C)/N=c1\cc2n(-c3ccc(Cl)cc3)c3ccccc3nc-2cc1Nc1ccccc1 | 185 µM | 40.9 µM | 21.9 | 8.44 µM | 154 µM | 3.8 | – | – | – | – | – | – |
| COc1ccc(-n2c3c/c(=N\C(C)C)c(Nc4ccc(Cl)cc4)cc-3nc3ccccc32)cn1 | 107 µM | < 10 µM | 21.3 | 5.03 µM | 51.3 µM | >5.1 | – | – | – | – | – | – |
| Clc1ccc(Nc2cc3nc4ccccc4n(-c4ccc(Cl)cc4)c-3c/c2=N\C2CC2)cc1 | – | 141 µM | 14.2 | 22.7 µM | > 267 µM | >1.9 | – | – | – | – | – | – |
| CC(C)/N=c1\cc2n(-c3ccccc3)c3ccccc3nc-2cc1Nc1ccc(Cl)cc1 | 42.6 µM | < 10 µM | 22.4 | 1.9 µM | 16.1 µM | >1.6 | – | – | – | – | – | – |
| COc1ccc(-n2c3c/c(=N\C(C)C)c(Nc4ccc(F)cc4)cc-3nc3ccccc32)cn1 | – | < 10 µM | 229 | 1.41 µM | 88.9 µM | >8.9 | – | 800 mg/kg | Active | – | – | 323 µM |
| N=c1cc2n(-c3ccc(Cl)cc3)c3ccccc3nc-2cc1Nc1ccccc1 | 35.4 µM | < 10 µM | 1.7 | 20.6 µM | < 10 µM | – | – | – | – | – | – | – |
| N=c1cc2n(-c3ccc(Cl)cc3)c3ccccc3nc-2cc1Nc1ccc(Cl)cc1 | 35.4 µM | – | 1.7 | 20.6 µM | – | – | – | – | – | – | – | – |
| COc1ccc(Nc2cc3nc4ccccc4n(-c4ccc(Cl)cc4)c-3c/c2=N\C(C)C)c(OC)c1 | 120 µM | < 10 µM | 17.6 | 6.86 µM | 13.5 µM | >1.3 | – | – | – | – | – | – |
